M5 PAM: potentiates acetylcholine response at human M5 receptor. CHO-K1 hM5, Fluo-8 calcium, ACh EC20 PAM; 0% = ACh EC20, 100% = ACh EC100. 0.3% of 360,000 active. activation, % at 3 µM. P08912;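 active = activation above the run cutoff, the mean activation of all test compounds plus 3 SD, cut at about 18% in these data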
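System – CHO-K1 hM5 cells · Compound – 3 µM, single dose · Incubation – compound preincubation 140 s before EC20 acetylcholine addition · Technique – Fluo-8 calcium fluorescence · Measure – Max/basal fluorescence ratio as % of EC20–EC100 ACh window · Benchmarks – low control EC20 acetylcholine (0%), high control EC100 acetylcholine (100%) · Replication – singlicate, one well per test compound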
CHRM4 PAM: potentiates acetylcholine response at human M4 receptor; P08173; CHO-K1 hM4/Gqi5, Fluo-8 calcium fluorescence, ACh EC20; 0% = ACh EC20, 100% = maximal ACh; activation, % at 3 µM; 0.4% of 360,000 active; AID 624126;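 active = activation above its plate's cutoff, the mean activation of sample wells plus 3 SD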
Target sequence (P08173 whole entry, looked up): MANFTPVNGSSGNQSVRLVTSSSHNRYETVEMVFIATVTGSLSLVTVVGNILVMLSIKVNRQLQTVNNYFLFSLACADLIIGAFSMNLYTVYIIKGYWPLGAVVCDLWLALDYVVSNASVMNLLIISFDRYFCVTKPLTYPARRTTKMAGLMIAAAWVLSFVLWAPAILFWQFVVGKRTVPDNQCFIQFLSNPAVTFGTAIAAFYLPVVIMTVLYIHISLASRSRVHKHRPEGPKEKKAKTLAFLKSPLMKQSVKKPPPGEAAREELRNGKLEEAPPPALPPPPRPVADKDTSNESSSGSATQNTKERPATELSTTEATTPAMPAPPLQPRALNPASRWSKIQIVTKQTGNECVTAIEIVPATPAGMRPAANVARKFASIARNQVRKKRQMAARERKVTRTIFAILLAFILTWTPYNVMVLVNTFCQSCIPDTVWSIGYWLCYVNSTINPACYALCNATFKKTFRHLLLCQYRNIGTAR
M4 antag: antagonists of human muscarinic M4 receptor (CHRM4). CHO-hM4 cells, ACh EC80, Fluo-8 calcium fluorescence. inhibition, % at 3 µM. 0.73% of 360,000 active;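 active = inhibition above its plate's cutoff, the mean inhibition of sample wells plus 3 SD, cut at about 27% in these data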;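 also: 0% = acetylcholine EC80 with DMSO and 100% = DMSO without agonist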
CHRM4 agonist: CHRM4 agonism in calcium assay; 0.14% of 360,000 active; activation, % at 3 µM; CHO-K1 hM4/Gqi5, Fluo-8 calcium fluorescence; vehicle 0%, full acetylcholine response 100%; P08173;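 active = activation above the run mean over all test wells plus 3 SD, cut at about 32% in these data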;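 also: peak over basal fluorescence ratio per well then scaled between controls; 0% = DMSO wells and 100% = acetylcholine at EC100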
CHRM5 antagonist: antagonists of human muscarinic M5 receptor (CHRM5); inhibition, % at 3 µM; P08912; 0.59% of 360,000 active; CHO-hM5 cells, Fluo-8 calcium fluorescence, ACh EC80;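 active = inhibition above a per-plate cutoff, the mean of that plate's test compounds plus 3 SD, cut at about 27% in these data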;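 also: 0% = acetylcholine EC80 with DMSO and 100% = DMSO without agonist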
M5 ag: agonists of human muscarinic M5 receptor (CHRM5); 0.19% of 360,000 active; activation, % at 3 µM; CHO-K1 hM5 cells, Fluo-8 calcium fluorescence; 0% DMSO wells, 100% maximal acetylcholine response;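 active = activation above the run's mean over test compounds plus 3 SD, cut at about 23% in these data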;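 also: signal is peak over basal fluorescence ratio across the kinetic read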
An asterisk follows results filed as active; ! = not active in a repeat. The list is not random: actives were taken first. Their share in the collection is about 1.8%.

SMILES | M5 PAM | CHRM4 PAM | M4 antag | CHRM4 agonist | CHRM5 antagonist | M5 ag
CCC(Oc1ccccc1)C(=O)NCc1ccc(S(N)(=O)=O)cc1 (stereo not given) | 2 | 20* | -3 | 1 | -5 | -1
Cc1cc(C)nc(NS(=O)(=O)c2ccc(NC(=O)C(C)C)cc2)n1 | 4 | -12 | 62* | -3 | 6 | 3
COc1ccc(NC(=O)N2CCN(c3nc(-c4cccc(OC)c4)cs3)CC2)cc1 | -17 | -5 | 12 | 16 | 17 | 2
c1ccc2c(c1)ccc1ncccc12 | 0 | 21* | 5 | 2 | 5 | -3
CCc1ccc(Cn2ncc3c(C(=O)O)cc(C)nc32)cc1 | -4 | -16 | 34* | 1 | 10 | 0
NCCCCCc1nnc(SCc2ccc(Cl)c(Cl)c2)o1 | -19 | -31 | 67* | 3 | 36* | -7
COc1ccc(CCNC(=O)C2CCCN2C(=O)Nc2cccc(OC)c2)cc1 (stereo not given) | 10 | -5 | 11 | 0 | -3 | -2
Cc1ccc(C(=O)NCC(=O)NCC(=O)OCc2ccc(Oc3ccc([N+](=O)[O-])cc3)cc2)cc1 | -22 | -15 | 19 | 14 | 31* | 2
Cc1cc(F)ccc1-c1cc(C(=O)NCc2ccc(C(F)(F)F)cc2)[nH]n1 | 1 | -4 | -7 | 20 | 5 | 33*
CC1(C)N=C(N)N=C(N)N1c1ccc(Oc2ccc(Cl)cc2)c(Cl)c1 | -21 | -11 | 5 | 0 | 33* | -11
CCCCn1c(NCCN(C)C)nc2c1c(=O)[nH]c(=O)n2C | 22* | 12 | -4 | 1 | -3 | -7
CCOC(=O)C1(Cc2ccccc2Cl)CCN(Cc2csc(C(C)=O)c2)CC1 | -11 | -13 | -1 | 6 | 4 | -10
NC(=O)NN=C1CCC(OCc2ccccc2)CC1CC(=O)O (stereo not given) | -3 | 5 | 5 | 0 | 4 | 1
Oc1ccccc1Oc1ncc(Br)c(N2CCOCC2)n1 | -23 | -18 | 40* | 1 | 11 | -8
COc1ccc(C2CC(=O)c3cnn(-c4nc(C)cc(C)n4)c3C2)cc1OC (stereo not given) | 44* | 11 | 24 | 6 | 20 | 7
NCCCCCc1nnc(SCc2cccc(Cl)c2)o1 | -18 | -30 | 85* | 3 | 80* | -7
CC1Cc2cc(/C(O)=C3/C(=O)C(=O)N(CCCn4ccnc4)C3c3ccc(Br)cc3)ccc2O1 (stereo not given) | 5 | 6 | -6 | 1 | -1 | 0
COCC(=O)N1CCC(n2nccc2NC(=O)CCOc2ccccc2)CC1 | -11 | -2 | -11 | 0 | 22 | -4
COc1ccc(C=C(C(C)=O)C(=O)c2ccccc2)cc1 | -1 | -3 | 13 | 1 | 8 | -6
Cc1nc(-c2ccccc2)sc1C1(C)CC(c2ccc(OC(F)(F)F)cc2)=NO1 (stereo not given) | 18* | 7 | -23 | 1 | -4 | 1
Cn1c(SCC(=O)N2CCOCC2)nc2cccnc21 | 21* | -2 | 4 | 1 | -18 | -3
CC(C)Oc1cccc(C(=O)NC(=S)Nc2ccc(N3CCN(C)CC3)cc2)c1 | -36 | -54 | 39* | 7 | 15 | -19
CCOC(=O)/C(=C\c1ccccc1)C(=O)c1cc(C(C)=O)c(Nc2ccccc2)s1 | -4 | 2 | -3 | 1 | 6 | -1
CC1CCN(CCCCOc2cccc(C(C)C)c2)CC1 | -21 | -19 | 34* | 5 | 21 | -8
CCc1c(-c2ccc(Cl)cc2)ncn1Cc1cccc(-c2ccccc2)c1 | -7 | -7 | -1 | 2 | -4 | -5
SMILES | M5 PAM | CHRM4 PAM | M4 antag | CHRM4 agonist | CHRM5 antagonist | M5 ag
CC(C(=O)NC1CCCC1)N1CCN(Cc2ccccc2)CC1 (stereo not given) | 1 | -7 | 7 | 0 | 7 | -8
COCCNC(=O)C1CCCN(C(=O)c2cccnc2Oc2ccccc2)CC1 (stereo not given) | -4 | 4 | -5 | 0 | -1 | -2
Cc1cccc(C)c1-n1nnnc1C(c1ccnc2ccccc12)N(CCN(C)C)Cc1ccccc1 (stereo not given) | -3 | -7 | -5 | 5 | 6 | -3
O=C(Cn1ccc2cc(S(=O)(=O)N3CCCC3)ccc21)NCCc1ccccc1 | -4 | 7 | -4 | 3 | 9 | -4
COc1ccc(Br)c(Cn2c(C)c(C(=O)NCc3cccc([N+](=O)[O-])c3)sc2=O)c1 | -12 | -16 | 31* | 5 | 2 | 1
Nc1[nH]c(C(=O)c2ccccc2)c(-c2ccc(F)cc2)c1C(=O)NCc1ccccc1 | 2 | 4 | -10 | 0 | 6 | 1
Cc1ccc(Nc2nc(N)nc(N)c2N=O)cc1Cl | -4 | 18 | -3 | 11 | 6 | 45*
NS(=O)(=O)c1ccc(NC(=O)CCC(=O)c2ccc(Cl)s2)cc1 | 5 | 24* | -9 | 0 | 0 | -3
CCN(CC)CCCN(C(=O)c1ccc(Br)cc1)c1nc(-c2ccc(OC)cc2)cs1 | 3 | 46* | 9 | 9 | -2 | -4
O=C(NCc1ccco1)C1c2ccccc2Oc2ccccc21 | -3 | -8 | 27* | 4 | 1 | -11
O=C(NCCOc1ccccc1)c1cc(C(=O)NCCOc2ccccc2)cc([N+](=O)[O-])c1 | -21 | -28 | 15 | 27 | 27* | 9
CCCCOc1ccc(Br)cc1/C(C)=N/NC1=NCCN1 | -18 | -23 | 35* | 3 | 17 | -5
CC(O)(C(=O)c1ccccc1)c1ccccc1 (stereo not given) | -4 | 22 | 6 | 0 | 9 | -4
O=C(OCCc1cc2ccccc2c(=O)o1)c1ccccc1C(F)(F)F | -22 | -6 | 3 | 7 | 13 | 0
CC(=O)C(=Cc1ccc(Cl)cc1)C(=O)c1ccccc1 | 22* | -13 | 24 | 2 | 2 | -7
CC(C)CC(NS(=O)(=O)OCC(Cl)(Cl)Cl)c1ccccc1 (stereo not given) | -24 | -15 | 30* | 0 | 12 | -8
Nc1nc(=O)n(C2CCC(CO)O2)cc1F (stereo not given) | -6 | 15 | -5 | 2 | 6 | 0

Screens deposited in PubChem by The Scripps Research Institute Molecular Screening Center.
